From ChEMBL document CHEMBL5674890, “Selective inhibition of CBP/p300 HAT by A-485 results in suppression of lipogenesis and hepatic gluconeogenesis” (Cell Death Dis, 2020)

Tests used:
Format in all cases: organism-based
Conditions in all cases: in vivo, 168 h, time 1 weeks
[1] = Toxicity in C57BL/6 mouse supplemented with normal chow diet assessed as effect on oxygen consumption at 20 mg/kg/day, ip administered for 1 week
How it was run: (§1)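 Male C57BL/6 mice, 8 weeks old, on normal chow, 12 h light/dark, barrier housing. Dosed intraperitoneally 20 mg·kg−1·day−1 for 7 days alongside vehicle-injected controls. Body weight followed over treatment; food intake, VO2, VCO2, respiratory exchange ratio, and plasma total cholesterol and triglyceride recorded. Mean ± SEM, n = 5–9; t test, P < 0.05.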

[2] = Toxicity in C57BL/6 mouse supplemented with normal chow diet assessed as effect on food intake at 20 mg/kg/day, ip administered for 1 week; how it was run: as §1
[3] = Toxicity in C57BL/6 mouse supplemented with normal chow diet assessed as effect on body weight at 20 mg/kg/day, ip administered for 1 week; how it was run: as §1
[4] = Toxicity in C57BL/6 mouse supplemented with normal chow diet assessed as effect on plasma total cholesterol content at 20 mg/kg/day, ip administered for 1 week; how it was run: as §1
[5] = Toxicity in C57BL/6 mouse supplemented with normal chow diet assessed as effect on respiratory exchange ratios at 20 mg/kg/day, ip administered for 1 week; how it was run: as §1
[6] = Toxicity in C57BL/6 mouse supplemented with normal chow diet assessed as effect on carbon dioxide production at 20 mg/kg/day, ip administered for 1 week; how it was run: as §1
[7] = Toxicity in C57BL/6 mouse supplemented with normal chow diet assessed as effect on triglyceride levels at 20 mg/kg/day, ip administered for 1 week; how it was run: as §1

Measured: Activity

CNC(=O)Nc1ccc2c(c1)CC[C@@]21OC(=O)N(CC(=O)N(Cc2ccc(F)cc2)[C@@H](C)C(F)(F)F)C1=O
Non-Toxic: all assays above
